The values that follow come from the array DNA melting data of Ke et al. (doi:10.1101/2024.01.08.574731).

Data set [1] can be described thus: folding enthalpy; higher = less favourable; fluorescence melt of hairpins on a sequencing array, two-state fit. To be noted: sodium 0.088 M. The method, boiled down: (§1)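 Bootstrapped two-state fits yielded melting temperature and folding enthalpy for library hairpins. Cy3 fluorescence, with annealed Cy3 and quencher oligos, was imaged on a sequenced MiSeq flow cell in 50 mM Na-HEPES pH 8.0, 25 mM NaCl in 2.5 °C steps up to 60 °C, and normalised to pre-quench Cy3 and to control constructs. Four replicates were combined by inverse variance, and fitted temperatures were raised by 9.35 °C to match UV melts.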

The nature of data set [2]: melting temperature; fluorescence melt of hairpins on a sequencing array, two-state fit, raised by 9.35 °C to match UV melts. The settings on record: sodium 0.088 M. In a few lines:
as §1

Take GCACTGCGAAAGCCGCGC ((.(.((....)).).)): the folding enthalpy in data set [1] is -21 kcal/mol. Further, the Tm in data set [2] worked out at 45.4 °C.

For the sequence GCAAGGCGAAAGCACTGC (((..((....))..))), the folding enthalpy in data set [1] was -19.7 kcal/mol. The Tm in data set [2] was determined as 46.7 °C.

In the case of GTAAGGCGAAAGCCTAC (((.(((....)))))), in data set [1], the folding enthalpy is -11.4 kcal/mol. Further, the Tm in data set [2] stood at 46 °C.

For GATCGACCACTCGATC ((((((....)))))), the folding enthalpy in data set [1] is -38.1 kcal/mol. The Tm in data set [2] worked out at 50.5 °C.

Turning to GGCTTTTCGAAAGAAGCC (((..(((....)))))), the folding enthalpy in data set [1] was -33.7 kcal/mol. The Tm in data set [2] worked out at 45.6 °C.

In the case of GCTGGCGAAAGCCTTAGC ((((((....)))..))), the folding enthalpy in data set [1] is -15.1 kcal/mol. Also, in data set [2], the Tm amounted to 44.4 °C.

In the case of GATCTGAGGCAGATC ((((((...)))))), the folding enthalpy in data set [1] is -31.4 kcal/mol. Besides, the Tm in data set [2] was 47.5 °C.

GCTGAGACGAAAGTCAGC (((..(((....)))))): the folding enthalpy in data set [1] is -21.4 kcal/mol. Further, in data set [2], the Tm is 49.1 °C.

Take GTAACGGGAAACCATTAC ((((.((....)).)))): the folding enthalpy in data set [1] is -11.8 kcal/mol. For the same sequence, the Tm in data set [2] was determined as 28.4 °C.

In the case of GCCTACGAAAGTAGTGGC ((((((....)))..))), the folding enthalpy in data set [1] was -24.3 kcal/mol. Also, in data set [2], the Tm came to 48.4 °C.

For GTCATACGAAAGTACGAC (((.(((....))).))), in data set [1], the folding enthalpy was -28.7 kcal/mol. In addition, the Tm in data set [2] was 42.9 °C.

GTCCGATCGAAAGATGAC (((..(((....)))))): in data set [1], the folding enthalpy is -10.7 kcal/mol. The Tm in data set [2] was determined as 28.3 °C.

In the case of GTACACCGAAAGGTCTAC (((.(((....))).))), the folding enthalpy in data set [1] is -15.3 kcal/mol. In addition, the Tm in data set [2] stood at 30.9 °C.

As to GGCAACGAAAGTTTGGCC ((((((....)))..))), the folding enthalpy in data set [1] is -27.3 kcal/mol. The Tm in data set [2] worked out at 46.4 °C.

In the case of GATCGATCTTCGATC ((((((...)))))), the folding enthalpy in data set [1] is -33.6 kcal/mol. For the same sequence, the Tm in data set [2] turned out to be 52.5 °C.

As to GATCATCATCATGATC ((((((....)))))), in data set [1], the folding enthalpy is -34.8 kcal/mol. Besides, in data set [2], the Tm came out at 45 °C.

GTACCGGGAAACCGGTGC (.(((((....))))).): the folding enthalpy in data set [1] is -19.1 kcal/mol. Besides, the Tm in data set [2] amounted to 57.1 °C.

As to GGCACTGGAAACAATGCC ((((.((....)).)))), the folding enthalpy in data set [1] is -29.6 kcal/mol. Also, in data set [2], the Tm came out at 42.7 °C.

Consider GCTTAGGGAAACCTAGGC ((.((((....)))).)), for which the folding enthalpy in data set [1] is -34.1 kcal/mol. Besides, in data set [2], the Tm stood at 44.4 °C.

As to GCGAGTCGAAAGACCCGC (((.(((....))).))), in data set [1], the folding enthalpy is -48.2 kcal/mol. The Tm in data set [2] turned out to be 57.3 °C.

For GCGTACGAAAGTAACCGC ((((((....)))..))), the folding enthalpy in data set [1] is -22.1 kcal/mol. For the same sequence, the Tm in data set [2] stood at 45 °C.

GCGGGGGCCGC ((((...)))): in data set [1], the folding enthalpy was -9.27 kcal/mol. Besides, the Tm in data set [2] amounted to 62.1 °C.

For the sequence GCTCACGAAAGTGTTAGC ((((((....)))..))), in data set [1], the folding enthalpy was -21.6 kcal/mol. Further, the Tm in data set [2] turned out to be 40.8 °C.

On to GTCAATGGAAACATTGAC (((((((....))))))), for which the folding enthalpy in data set [1] is -39.8 kcal/mol. Further, the Tm in data set [2] is 58.9 °C.

For GATCCCCGGAGGGATC ((((((....)))))), the folding enthalpy in data set [1] was -19.2 kcal/mol. For the same sequence, the Tm in data set [2] stood at 59.5 °C.

As to GAAAGCGAAAGCTTCTTC ((((((....)))..))), in data set [1], the folding enthalpy was -24.5 kcal/mol. Further, in data set [2], the Tm worked out at 53.5 °C.

Turning to GAGGGACCGAAAGGTCTC (((..(((....)))))), the folding enthalpy in data set [1] was -11.6 kcal/mol. Also, in data set [2], the Tm was 38.3 °C.

GGGAGGGGAAACCTTCCC ((((.((....)).)))): in data set [1], the folding enthalpy was -25.1 kcal/mol. Moreover, the Tm in data set [2] was found to be 50 °C.

Turning to GATCTAGCACTAGATC ((((((....)))))), the folding enthalpy in data set [1] is -43.9 kcal/mol. Besides, the Tm in data set [2] amounted to 47.1 °C.

Regarding GTGATGGGAAACCATTAC ((.((((....)))).)), in data set [1], the folding enthalpy was -31.1 kcal/mol. Further, in data set [2], the Tm came to 43.5 °C.

For the sequence GGTAAACGAAAGTTGACC (((.(((....))).))), in data set [1], the folding enthalpy was -36.3 kcal/mol. For the same sequence, the Tm in data set [2] is 49.4 °C.

In the case of GCATGGCGAAAGCCGCGC ((..(((....)))..)), the folding enthalpy in data set [1] is -19.7 kcal/mol. Besides, the Tm in data set [2] amounted to 61.1 °C.

Regarding GCGAAACGTCGC ((((....)))), in data set [1], the folding enthalpy was -19.5 kcal/mol. Further, the Tm in data set [2] worked out at 47.8 °C.

Turning to GAGCGCGGAAACGCACCC (.(.(((....))).).), the folding enthalpy in data set [1] is -7.47 kcal/mol. The Tm in data set [2] is 31.7 °C.

For the sequence GGCTGCGAAAGCACTGCC ((((((....)))..))), in data set [1], the folding enthalpy was -20.5 kcal/mol. In data set [2], the Tm is 50.9 °C.

For the sequence GTTCACGAAAGTGCAAC ((((((....))).))), the folding enthalpy in data set [1] is -16.8 kcal/mol. In addition, the Tm in data set [2] worked out at 37.8 °C.

Take TGACAGAAATGTCA (((((....))))): in data set [1], the folding enthalpy was -20.1 kcal/mol. Further, in data set [2], the Tm came to 42.1 °C.

Take GTGGTAGGAAACTATCAC (((.(((....))).))): in data set [1], the folding enthalpy is -28.4 kcal/mol. In data set [2], the Tm amounted to 44.4 °C.

Consider GCACGGCGAAAGCCCAGC ((..(((....)))..)), for which the folding enthalpy in data set [1] is -12.2 kcal/mol. Besides, the Tm in data set [2] was determined as 38.4 °C.

Turning to GAAACAGGAAACTGTTTC (((((((....))))))), the folding enthalpy in data set [1] is -41.9 kcal/mol. Also, the Tm in data set [2] was found to be 55.5 °C.

In the case of GATCCCGTCGGGGATC ((((((....)))))), in data set [1], the folding enthalpy is -35.1 kcal/mol. Also, in data set [2], the Tm was found to be 64.1 °C.

Regarding GAGAACCGAAAGGTACTC (((.(((....))).))), the folding enthalpy in data set [1] is -34.9 kcal/mol. In addition, the Tm in data set [2] came out at 50.7 °C.

On to GGAAATCGAAAGATATCC (((.(((....))).))), for which, in data set [1], the folding enthalpy was -26.2 kcal/mol. Also, the Tm in data set [2] stood at 37.8 °C.

Regarding GCATCGCGAAAGCTCTGC (((..((....))..))), the folding enthalpy in data set [1] was -15.9 kcal/mol. In data set [2], the Tm came out at 36.8 °C.

On to GCCTCCGAAAGGATAGGC ((((((....)))..))), for which, in data set [1], the folding enthalpy was -37.1 kcal/mol. The Tm in data set [2] turned out to be 53.2 °C.

In the case of GGGGCGGCGAAAGCCCCC (((..(((....)))))), the folding enthalpy in data set [1] was -16.6 kcal/mol. Besides, the Tm in data set [2] turned out to be 64 °C.

For GGTCCGGGAAACCGGGTC (..((((....))))..), the folding enthalpy in data set [1] was -12.7 kcal/mol. For the same sequence, the Tm in data set [2] is 47.6 °C.

Consider GCAACTCGAAAGAGGTGC (((.(((....))).))), for which the folding enthalpy in data set [1] was -40.6 kcal/mol. Further, in data set [2], the Tm worked out at 65.5 °C.

For GTATCGCCGAAAGGCTAC (((..(((....)))))), the folding enthalpy in data set [1] is -6.58 kcal/mol. For the same sequence, the Tm in data set [2] was determined as 32.9 °C.

As to GATCGAAGAGTCGATC ((((((....)))))), the folding enthalpy in data set [1] is -31.6 kcal/mol. The Tm in data set [2] was found to be 47.5 °C.

Regarding GATCGATTGATCGATC ((((((....)))))), the folding enthalpy in data set [1] is -45.5 kcal/mol. For the same sequence, the Tm in data set [2] came out at 54.8 °C.

Regarding GCTGGGCGAAAGCCAAGC (((.(((....))).))), the folding enthalpy in data set [1] is -26.8 kcal/mol. For the same sequence, in data set [2], the Tm was found to be 66.8 °C.

In the case of GCTGATCGAAAGATAGC (((.(((....)))))), the folding enthalpy in data set [1] was -23.1 kcal/mol. Besides, the Tm in data set [2] turned out to be 41.5 °C.

Regarding GGTTCGGGAAACCGAACC (((((((....))))))), in data set [1], the folding enthalpy is -38.2 kcal/mol. For the same sequence, the Tm in data set [2] worked out at 69.2 °C.

GAGTCGCGAAAGCGCCTC (((.(((....))).))): the folding enthalpy in data set [1] is -23.7 kcal/mol. Also, in data set [2], the Tm turned out to be 54.8 °C.
